The values below come from ChEMBL document CHEMBL2203123, “Synthesis and biological evaluation of some hydrazone derivatives as new anticandidal and anticancer agents” (Eur J Med Chem, 2012).

The structures appear in SMILES notation.

One assay has as its system NIH3T3. The experiment in a line: Cytotoxicity against mouse NIH/3T3 cells after 24 hrs by XTT assay. As to conditions: NIH3T3, 24 h. It counts as cell-based. The method in brief:
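Mouse NIH3T3 fibroblasts grown in DMEM with fetal calf serum, penicillin/streptomycin, 37 °C, 5% CO2; 20,000 cells/well, treated after 24 h with 0.00316 µM-10 mM compound for 24 h. Viability via XTT (3 h, OD 480 nm, reference 680 nm); % inhibition computed and IC50 fitted by non-linear regression.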
As for `Cn1nnnc1SCC(=O)N/N=C/c1ccccc1`, the IC50 was determined as 9.7 mM.
`Cn1nnnc1SCC(=O)N/N=C/c1ccc([N+](=O)[O-])cc1` had an IC50 of 9.3 mM.
On the same count and under the same terms, to `Cc1ccc(/C=N/NC(=O)CSc2nnnn2C)cc1` belongs 3.16 mM; to `Cn1nnnc1SCC(=O)N/N=C/c1ccc(F)cc1`, 10 mM; to `Cn1nnnc1SCC(=O)N/N=C/c1ccc(Cl)cc1`, 2.1 mM.
The compound `Cn1nnnc1SCC(=O)N/N=C/c1ccc(Br)cc1` had a half-maximal inhibitory concentration (IC50) of 10 mM.
On to `CC(C)c1ccc(/C=N/NC(=O)CSc2nnnn2C)cc1`, for which inhibition was half-maximal at 1.2 mM (IC50).
Consider `Cn1nnnc1SCC(=O)N/N=C/c1ccc(C(F)(F)F)cc1`, for which the IC50 is above 10 mM.
On the same count and under the same terms, for `Cn1nnnc1SCC(=O)N/N=C/c1cccc([N+](=O)[O-])c1` the value was 2 mM.

A further assay concerns A549. The experiment in a line: Cytotoxicity against human A549 cells after 24 hrs by XTT assay. It is filed as functional, cell-based. The following applies: A549, 24 h. The method in brief: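 A549 cells in RPMI 1640 with 10% fetal calf serum, penicillin/streptomycin, 37 °C, 5% CO2; 20,000 cells/well seeded, after 24 h exposed to compounds at 0.00316 µM-10 mM for 24 h. XTT mitochondrial activity read at 480 nm (reference 680 nm) after 3 h; % inhibition per concentration, IC50 by non-linear regression.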
`Cn1nnnc1SCC(=O)N/N=C/c1ccccc1` yielded a half-inhibitory concentration (IC50) of 3.16 mM.
Consider `Cn1nnnc1SCC(=O)N/N=C/c1ccc([N+](=O)[O-])cc1`, for which 0.632 mM corresponded to half-maximal inhibition (IC50).
In turn, `Cc1ccc(/C=N/NC(=O)CSc2nnnn2C)cc1` showed an IC50 of 3.16 mM.
Compound `Cn1nnnc1SCC(=O)N/N=C/c1ccc(F)cc1` showed a half-maximal inhibitory concentration (IC50) of 3.16 mM.
For the compound `Cn1nnnc1SCC(=O)N/N=C/c1ccc(Cl)cc1`, inhibition was half-maximal at 0.1 mM (IC50).
Consider `Cn1nnnc1SCC(=O)N/N=C/c1ccc(Br)cc1`, for which the IC50 is above 10 mM.
Turning to `CC(C)c1ccc(/C=N/NC(=O)CSc2nnnn2C)cc1`, the IC50 was 0.4 mM.
As for `Cn1nnnc1SCC(=O)N/N=C/c1ccc(C(F)(F)F)cc1`, the IC50 stood at 6.32 mM.
The same measure, in the same setting: for `Cn1nnnc1SCC(=O)N/N=C/c1cccc([N+](=O)[O-])c1` the value was above 10 mM.

Another assay deals with Candida albicans. As to the kind of experiment: Antifungal activity against Candida albicans clinical isolate after 24 hrs by microdilution susceptibility assay. It counts as functional.
Details: not given
The procedure, abridged:
(§1)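 Broth microdilution in Mueller Hinton Broth, compounds from DMSO stocks diluted serially; inocula standardized to 10^6 CFU/mL (McFarland 0.5) from overnight MHB cultures. Plates held 37 °C for 24 h; MIC taken as first well without turbidity, aided by 1% tetrazolium violet added for 3 h at 37 °C. Ketoconazole reference.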
`Cn1nnnc1SCC(=O)N/N=C/c1ccccc1` showed an MIC above 8000 µg/mL.
Take `Cn1nnnc1SCC(=O)N/N=C/c1ccc([N+](=O)[O-])cc1`: the MIC is above 8000 µg/mL.
Same read-out and setting: to `Cc1ccc(/C=N/NC(=O)CSc2nnnn2C)cc1` belongs above 8000 µg/mL.
`Cn1nnnc1SCC(=O)N/N=C/c1ccc(F)cc1` had a minimal inhibitory concentration (MIC) above 8000 µg/mL.
With `Cn1nnnc1SCC(=O)N/N=C/c1ccc(Cl)cc1`, the minimum inhibitory concentration (MIC) was above 8000 µg/mL.
As for `Cn1nnnc1SCC(=O)N/N=C/c1ccc(Br)cc1`, the MIC was above 8000 µg/mL.
Compound `CC(C)c1ccc(/C=N/NC(=O)CSc2nnnn2C)cc1` came in with an MIC above 8000 µg/mL.
Turning to `Cn1nnnc1SCC(=O)N/N=C/c1ccc(C(F)(F)F)cc1`, the MIC is above 8000 µg/mL.
`Cn1nnnc1SCC(=O)N/N=C/c1cccc([N+](=O)[O-])c1`: the MIC is above 8000 µg/mL.

The next assay deals with Candida albicans. As to the kind of experiment: Antifungal activity against Candida albicans ATCC 10231 after 24 hrs by microdilution susceptibility assay. It counts as functional. The following applies: ATCC 10231, 24 h. The procedure, abridged:
as §1
`Cn1nnnc1SCC(=O)N/N=C/c1ccccc1`: the minimum inhibitory concentration (MIC) is above 8000 µg/mL.
For the compound `Cn1nnnc1SCC(=O)N/N=C/c1ccc([N+](=O)[O-])cc1`, the MIC was above 8000 µg/mL.
`Cc1ccc(/C=N/NC(=O)CSc2nnnn2C)cc1` returned a minimum inhibitory concentration (MIC) above 8000 µg/mL.
As to `Cn1nnnc1SCC(=O)N/N=C/c1ccc(F)cc1`, the MIC was above 8000 µg/mL.
Take `Cn1nnnc1SCC(=O)N/N=C/c1ccc(Cl)cc1`: the minimum inhibitory concentration (MIC) is above 8000 µg/mL.
Compound `Cn1nnnc1SCC(=O)N/N=C/c1ccc(Br)cc1` returned an MIC above 8000 µg/mL.
`CC(C)c1ccc(/C=N/NC(=O)CSc2nnnn2C)cc1` had a minimal inhibitory concentration (MIC) above 8000 µg/mL.
Consider `Cn1nnnc1SCC(=O)N/N=C/c1ccc(C(F)(F)F)cc1`, for which the MIC is above 8000 µg/mL.
Take `Cn1nnnc1SCC(=O)N/N=C/c1cccc([N+](=O)[O-])c1`: the MIC is above 8000 µg/mL.

A further assay deals with Nakaseomyces glabratus. The experiment in a line: Antifungal activity against Candida glabrata Osmangazi University clinical isolate after 24 hrs by microdilution susceptibility assay. It counts as functional.
Details: not given
The method in brief:
as §1
Compound `Cn1nnnc1SCC(=O)N/N=C/c1ccccc1` showed an MIC above 8000 µg/mL.
As to `Cn1nnnc1SCC(=O)N/N=C/c1ccc([N+](=O)[O-])cc1`, the MIC is above 8000 µg/mL.
Compound `Cc1ccc(/C=N/NC(=O)CSc2nnnn2C)cc1` gave an MIC above 8000 µg/mL.
Same read-out and setting: to `Cn1nnnc1SCC(=O)N/N=C/c1ccc(F)cc1` belongs above 8000 µg/mL; to `Cn1nnnc1SCC(=O)N/N=C/c1ccc(Cl)cc1`, above 8000 µg/mL.
As for `Cn1nnnc1SCC(=O)N/N=C/c1ccc(Br)cc1`, the minimum inhibitory concentration (MIC) was above 8000 µg/mL.
`CC(C)c1ccc(/C=N/NC(=O)CSc2nnnn2C)cc1`: the minimum inhibitory concentration (MIC) is above 8000 µg/mL.
The same measure, in the same setting: to `Cn1nnnc1SCC(=O)N/N=C/c1ccc(C(F)(F)F)cc1` belongs above 8000 µg/mL.
For the compound `Cn1nnnc1SCC(=O)N/N=C/c1cccc([N+](=O)[O-])c1`, the minimum inhibitory concentration (MIC) was above 8000 µg/mL.

For another assay, the system named is Cyberlindnera jadinii. As to the kind of experiment: Antifungal activity against Candida utilis NRRL Y-900 after 24 hrs by microdilution susceptibility assay. It counts as functional. As to conditions: Williopsis jadinii, NRRL Y-900, 24 h. The method in brief: as §1
Take `Cn1nnnc1SCC(=O)N/N=C/c1ccccc1`: the minimum inhibitory concentration (MIC) is above 8000 µg/mL.
`Cn1nnnc1SCC(=O)N/N=C/c1ccc([N+](=O)[O-])cc1` yielded an MIC above 8000 µg/mL.
As for `Cc1ccc(/C=N/NC(=O)CSc2nnnn2C)cc1`, the minimum inhibitory concentration (MIC) is above 8000 µg/mL.
With `Cn1nnnc1SCC(=O)N/N=C/c1ccc(F)cc1`, the minimum inhibitory concentration (MIC) is above 8000 µg/mL.
Compound `Cn1nnnc1SCC(=O)N/N=C/c1ccc(Cl)cc1` had an MIC above 8000 µg/mL.
The same measure, in the same setting: for `Cn1nnnc1SCC(=O)N/N=C/c1ccc(Br)cc1` the value was above 8000 µg/mL; for `CC(C)c1ccc(/C=N/NC(=O)CSc2nnnn2C)cc1`, above 8000 µg/mL.
As for `Cn1nnnc1SCC(=O)N/N=C/c1ccc(C(F)(F)F)cc1`, the MIC is above 8000 µg/mL.
In the case of `Cn1nnnc1SCC(=O)N/N=C/c1cccc([N+](=O)[O-])c1`, the minimum inhibitory concentration (MIC) was above 8000 µg/mL.

In another assay the test system is Pichia kudriavzevii. The experiment in a line: Antifungal activity against Candida krusei NRRL Y-7179 after 24 hrs by microdilution susceptibility assay. As to conditions: NRRL Y-7179, 24 h. It counts as functional. The procedure, abridged: as §1
In the case of `Cn1nnnc1SCC(=O)N/N=C/c1ccccc1`, the MIC was above 8000 µg/mL.
In turn, `Cn1nnnc1SCC(=O)N/N=C/c1ccc([N+](=O)[O-])cc1` returned an MIC above 8000 µg/mL.
In turn, `Cc1ccc(/C=N/NC(=O)CSc2nnnn2C)cc1` yielded an MIC above 8000 µg/mL.
On the same count and under the same terms, to `Cn1nnnc1SCC(=O)N/N=C/c1ccc(F)cc1` belongs above 8000 µg/mL; to `Cn1nnnc1SCC(=O)N/N=C/c1ccc(Cl)cc1`, above 8000 µg/mL.
The compound `Cn1nnnc1SCC(=O)N/N=C/c1ccc(Br)cc1` had an MIC above 8000 µg/mL.
As to `CC(C)c1ccc(/C=N/NC(=O)CSc2nnnn2C)cc1`, the minimal inhibitory concentration (MIC) is above 8000 µg/mL.
On the same count and under the same terms, to `Cn1nnnc1SCC(=O)N/N=C/c1ccc(C(F)(F)F)cc1` belongs above 8000 µg/mL; to `Cn1nnnc1SCC(=O)N/N=C/c1cccc([N+](=O)[O-])c1`, above 8000 µg/mL.

The next assay deals with Candida parapsilosis. The experiment in a line: Antifungal activity against Candida parapsilosis NRRL Y-12696 after 24 hrs by microdilution susceptibility assay. It is filed as functional. The following applies: Lodderomyces parapsilosis, NRRL Y-12696, 24 h. The method in brief:
as §1
`Cn1nnnc1SCC(=O)N/N=C/c1ccccc1` showed an MIC above 8000 µg/mL.
Compound `Cn1nnnc1SCC(=O)N/N=C/c1ccc([N+](=O)[O-])cc1` yielded an MIC above 8000 µg/mL.
Consider `Cc1ccc(/C=N/NC(=O)CSc2nnnn2C)cc1`, for which the MIC was above 8000 µg/mL.
Consider `Cn1nnnc1SCC(=O)N/N=C/c1ccc(F)cc1`, for which the minimum inhibitory concentration (MIC) was above 8000 µg/mL.
As to `Cn1nnnc1SCC(=O)N/N=C/c1ccc(Cl)cc1`, the minimum inhibitory concentration (MIC) was above 8000 µg/mL.
Same read-out and setting: to `Cn1nnnc1SCC(=O)N/N=C/c1ccc(Br)cc1` belongs above 8000 µg/mL.
Compound `CC(C)c1ccc(/C=N/NC(=O)CSc2nnnn2C)cc1` had a minimum inhibitory concentration (MIC) above 8000 µg/mL.
As for `Cn1nnnc1SCC(=O)N/N=C/c1ccc(C(F)(F)F)cc1`, the minimal inhibitory concentration (MIC) was above 8000 µg/mL.
Regarding `Cn1nnnc1SCC(=O)N/N=C/c1cccc([N+](=O)[O-])c1`, the minimal inhibitory concentration (MIC) is above 8000 µg/mL.

In another assay the test system is Candida albicans. The experiment in a line: Antifungal activity against Candida albicans ATCC 90028 after 24 hrs by microdilution susceptibility assay. The following applies: ATCC 90028, 24 h. It counts as functional. The method in brief: as §1
`Cn1nnnc1SCC(=O)N/N=C/c1ccccc1` gave an MIC above 8000 µg/mL.
The compound `Cn1nnnc1SCC(=O)N/N=C/c1ccc([N+](=O)[O-])cc1` gave an MIC above 8000 µg/mL.
In turn, `Cc1ccc(/C=N/NC(=O)CSc2nnnn2C)cc1` yielded an MIC above 8000 µg/mL.
`Cn1nnnc1SCC(=O)N/N=C/c1ccc(F)cc1`: the MIC was above 8000 µg/mL.
Turning to `Cn1nnnc1SCC(=O)N/N=C/c1ccc(Cl)cc1`, the MIC was above 8000 µg/mL.
As for `Cn1nnnc1SCC(=O)N/N=C/c1ccc(Br)cc1`, the MIC was above 8000 µg/mL.
The compound `CC(C)c1ccc(/C=N/NC(=O)CSc2nnnn2C)cc1` gave an MIC above 8000 µg/mL.
Still for that read-out and setting: to `Cn1nnnc1SCC(=O)N/N=C/c1ccc(C(F)(F)F)cc1` belongs above 8000 µg/mL; to `Cn1nnnc1SCC(=O)N/N=C/c1cccc([N+](=O)[O-])c1`, above 8000 µg/mL.

The next assay deals with Nakaseomyces glabratus. The experiment in a line: Antifungal activity against Candida glabrata Anadolu University clinical isolate after 24 hrs by microdilution susceptibility assay.
Details: not given
It counts as functional. The method in brief: as §1
Consider `Cn1nnnc1SCC(=O)N/N=C/c1ccccc1`, for which the MIC is above 8000 µg/mL.
Still for that read-out and setting: to `Cn1nnnc1SCC(=O)N/N=C/c1ccc([N+](=O)[O-])cc1` belongs above 8000 µg/mL; to `Cc1ccc(/C=N/NC(=O)CSc2nnnn2C)cc1`, above 8000 µg/mL; to `Cn1nnnc1SCC(=O)N/N=C/c1ccc(F)cc1`, above 8000 µg/mL.
Same read-out and setting: to `Cn1nnnc1SCC(=O)N/N=C/c1ccc(Cl)cc1` belongs above 8000 µg/mL.
`Cn1nnnc1SCC(=O)N/N=C/c1ccc(Br)cc1`: the minimum inhibitory concentration (MIC) was above 8000 µg/mL.
The compound `CC(C)c1ccc(/C=N/NC(=O)CSc2nnnn2C)cc1` displayed an MIC above 8000 µg/mL.
In turn, `Cn1nnnc1SCC(=O)N/N=C/c1ccc(C(F)(F)F)cc1` had a minimal inhibitory concentration (MIC) above 8000 µg/mL.
In the case of `Cn1nnnc1SCC(=O)N/N=C/c1cccc([N+](=O)[O-])c1`, the minimal inhibitory concentration (MIC) is above 8000 µg/mL.
